Assay outcomes: PubChem, several laboratories
Shown are actives, neighbours in structure and some others; about 1.3% of the full set was active somewhere.
core dimer inh: inhibitors of HCV core protein dimerization, primary screen, biochemical, TR-FRET, high-throughput | TR-FRET GST/Flag-core106 dimerization, 1536-well | inhibition, % at 5 µM | hit rate 0.33% among 300,000;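 active = inhibition above the mean of all tested compounds plus 3 SD, set per screening campaign, cut at about 45% in these data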
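System – GST-tagged and Flag-tagged HCV core protein residues 1-106 · Repeats – one well for each compound · Technique – TR-FRET 671 and 617 nm emission · Doses – one concentration, 5 µM, in 0.5% DMSO · Times – 4 h, 22.5 °C incubation · Also added – Eu donor and XL665 acceptor anti-tag antibodies · Measure – percent inhibition of core106 dimerization signal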
Hep lipid drop: inhibitors of hepatocyte lipid droplet formation, primary screen, imaging, high-throughput imaging, BODIPY stain. inhibition, % at 6.5 µM. AML12 mouse hepatocytes, oleate lipid droplets. AID 1656, 2009. hit rate 0.4% among 240,000;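 active = lipid droplet intensity inhibited by at least 50%, with more than 500 cells counted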
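Test system: AML12 hepatocytes (mouse); reagent: oleate loading, 100 µM; dosing: one dose, 6.5 µM compound; incubation: overnight exposure; signal: fluorescence imaging, 20x objective, two fields per well; read-out basis: % inhibition of corrected integrated BODIPY droplet signal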
Tb MetRS inh: T. brucei MetRS inhibitors, primary screen, biochemical, luminescence; methionyl-tRNA synthetase (Trypanosoma brucei brucei); purified T. brucei MetRS, ATP depletion, Kinase-Glo luminescence; inhibition, % at 11.9 µM; hit rate 0.4% among 360,000; AID 624268, 2012;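 active = inhibition above a per-plate cutoff of the control wells' mean inhibition plus 3 SD, cut at about 5.5% in these data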
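Material: parasite MetRS enzyme / Replication: singlicate, one well per compound / Signal: luminescence of leftover ATP / Schedule: 2 h aminoacylation at 25 °C after 15 min preincubation / Medium: HEPES-MgCl2-KCl buffer plus DTT, spermine, BSA, pyrophosphatase / Doses: 11.9 µM single point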
HCV NS3 hel inh: inhibitors of HCV NS3 helicase, primary screen, biochemical, Cy5 molecular beacon fluorescence. Hepatitis C virus NS3 helicase. NS3 helicase DNA unwinding. inhibition, % at 10.9 µM. hit rate 0.56% among 290,000. AID 1800, 2009;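 active = inhibition above the mean of all tested compounds plus 3 SD, set per campaign, cut at about 35% in these data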
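Compound dosing – single dose, 10.9 µM nominal final, DMSO 0.8% final · System – NS3 helicase fragment of HCV · Buffer or medium – MOPS pH 6.5, MgCl2, DTT, Tween20, BSA · Signal – Cy5 beacon fluorescence read at start and 1 h · Also added – annealed dual-labelled DNA beacon duplex, ATP-started · Schedule – 1 h at 25 °C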
Hits are given with their value; n = inactive; x = no result given.

SMILES	core dimer inh	Hep lipid drop	Tb MetRS inh	HCV NS3 hel inh
COc1cc(/C=C2/SC(=S)N(Cc3ccccc3)C2=O)cc(Cl)c1O	n	n	n	48
Cc1oc(-c2ccc(F)cc2)cc1-c1nn2c(-c3ccoc3C)nnc2s1	91	x	n	x
COc1ccc(C(=O)CC(C(=O)O)c2ccc3c(c2)OCO3)cc1OC (stereo not drawn)	x	x	n	x
OC[C@@H]1CN(Cc2cccc(C(F)(F)F)c2)C[C@H](n2cnc3c(NCc4ccncc4)ncnc32)O1	x	x	n	x
CC1=CC(=O)c2c(O)ccc(O)c2C1=O	70	n	x	n
CCOc1ccc(C(=O)N[C@H](C(=O)N2CCN(c3ncccn3)CC2)C(C)C)cc1	x	x	n	x
COc1ccc(C2=Nc3ccccc3N(C(=O)c3ccncc3)C2C(=O)NC(C)(C)C)cc1 (stereo not drawn)	x	x	n	x
Cc1nc(C)c(C(=O)Nc2nc3c(C)cccc3s2)o1	54	x	n	n
CCCCOC(=O)c1ccc(NC(=O)/C=C/c2cccs2)cc1	n	65	n	n
CSc1ncnc2c1ncn2CCCN(C)Cc1ccco1	x	x	n	x
Cc1ccc(NC(=O)c2cc(-c3ccco3)nc3ccccc23)cc1S(=O)(=O)N1CCOCC1	69	n	n	n
O=C(Cc1coc2ccc3ccccc3c12)N1CCN(c2ncccn2)CC1	53	x	n	n
Cc1cc(C)n2nc3nc(N4CCCC4)nc(-c4ccccc4)c3c2n1	48	n	n	n
O=C(c1cc2c(s1)CCCC2)N1CCN(Cc2ccc3c(c2)OCO3)CC1	n	x	n	n
CCNC(=O)Nc1cc(S(=O)(=O)N2CCOCC2)ccc1N1CCCCC1	x	x	n	x
C/C(CCc1oc2c(Br)cc(Br)cc2c1-c1ccc(C)o1)=N\O	n	n	15	n
CC(C)C[C@@H]1COc2cccc(N3CCC[C@@H]3CO)c2S(=O)(=O)N1	x	x	n	x
COC1=CC(=O)OC(c2cccc(C(F)(F)F)c2)C1 (stereo not drawn)	x	x	n	x
CC(=O)c1cccc(NC(=O)Nc2cc3sccc3n2C)c1	51	n	x	n
Cn1nc(-c2ccc(Cl)cc2)nc2c(=O)n(C)c(=O)nc1-2	68	x	x	n
COc1ccc(NC(=O)CSc2nnc(-c3ccco3)c(-c3ccco3)n2)cc1OC	n	n	n	n
O=C(Oc1ccc2c(c1)OCO2)c1cc2c(s1)CCC2	87	x	n	n
CCc1cc2cc3c(cc2nc1SCC(=O)Nc1cc(C)on1)OCO3	111	n	n	n
Cc1cc(C(=O)COC(=O)c2ccc3c(c2)NC(=O)CS3)c(C)n1CCc1ccc(Cl)cc1	48.4	n	n	n
CNc1ccccc1C(C)(C)c1cc(C)[nH]n1	n	n	n	n
SMILES	core dimer inh	Hep lipid drop	Tb MetRS inh	HCV NS3 hel inh
Cc1cccc(C)c1NC(=O)C1c2ccccc2OCC(=O)N1Cc1ccco1 (stereo not drawn)	x	x	n	x
COc1ccccc1/C=c1\sc2nc(-c3ccco3)nn2c1=O	57.3	n	n	n
CC1(C(=O)Nc2ccc3[nH]ncc3c2)CCN1C(=O)C1(c2ccccc2)CC1 (stereo not drawn)	x	x	n	x
O=C(c1cc(-c2ccccc2Cl)nc2ccccc12)N1CCC1	n	x	n	x
Cc1nccn1-c1ccc(NC(=O)[C@H]2O[C@@H](n3ccc(N)nc3=O)[C@H](O)[C@@H]2O)cc1	x	x	n	x
O=C(NCc1ccco1)c1cc(-c2cccs2)nc2ccccc12	n	n	n	n
CC(C)CC(=O)[C@@H](O)Cc1ccc(O)cc1	x	x	n	x
COc1cc(C(=O)NNC(=O)CNC(=O)C2CCCCC2)ccc1OC(C)C	x	x	n	x
Cc1ncc(CO)c2c1Oc1nc(-c3ccccc3F)nc(SCC(=O)N(C)c3ccccc3)c1C2	53	n	n	n
N#Cc1ccccc1NC(=O)C1SC(=Nc2ccccc2)C(C(=O)Nc2ccc(Cl)cc2)=C1N (stereo not drawn)	n	n	n	n
Cc1c(NC(=O)COC(=O)c2cc(-c3ccc(-c4ccccc4)cc3)nc3ccccc23)c(=O)n(-c2ccccc2)n1C	49	n	n	n
CC1(C(=O)NCC(F)(F)F)CCN1C(=O)Cc1ccc(-c2ccccc2)cc1 (stereo not drawn)	x	x	n	x
CCCCn1c(N)c(Br)c(=O)[nH]c1=O	n	n	n	n
CCCc1nc2ccccc2n1C(CCSC)C(=O)NC(C)(C)C (stereo not drawn)	x	x	n	x
O=C1COc2ccc(C(=O)COC(=O)/C=C/c3ccc(Br)o3)cc2N1	84	x	n	x
COc1ccccc1OCCn1c(C(C)O)nc2ccccc21 (stereo not drawn)	n	x	n	n
O=C(Nc1nc2ccccc2[nH]1)C12CC3CC(CC(C3)C1)C2	n	n	n	n
S=c1nc(SCc2ccccc2)[nH]c2ccccc12	65	n	n	n
CCc1nnc2n1N=C(c1ccc(-c3cc(Cl)ccc3Cl)o1)CS2	61	x	n	n
COc1cc2ncnc(NCc3cccc(Cl)c3)c2cc1OC	n	50.9	n	n
COc1ccc(-c2ccnc3nc(-n4cccc4)nn23)cc1	n	x	n	n
CCCCn1c(SC(C)C(=O)c2ccc(OC)cc2)nc2cc(S(N)(=O)=O)ccc21 (stereo not drawn)	n	x	n	n
CC(C)N(C)c1ncnc2c1ncn2[C@H]1CN(CCN2CCOCC2)C[C@@H](CO)O1	x	x	n	x
CCOC(=O)c1c(NS(=O)(=O)c2ccc(Br)cc2)sc2c1CCC2	70	x	n	n
C/C(CC(=O)Nc1ccc(Cl)c(Cl)c1)=N\NC(=O)Cc1ccccc1	n	n	n	n
SMILES	core dimer inh	Hep lipid drop	Tb MetRS inh	HCV NS3 hel inh
CCOC(=O)C1=C(CSc2nc(-c3ccccc3)ccc2C#N)OC(N)=C(C#N)C1c1ccccc1 (stereo not drawn)	53	n	n	n
Cc1cc(C)c(S(=O)(=O)N2CCOC2CNC(=O)C(=O)NCCc2ccc(S(N)(=O)=O)cc2)c(C)c1 (stereo not drawn)	50	n	n	n
COc1ccc(CNC(=O)c2[nH]c(C(F)(F)F)nc2-c2ccccc2)cc1OC	x	x	n	x
O=C(COC(=O)c1cc2c(s1)CCC2)Nc1ccc(F)cc1	50	n	n	n
CCOC(=O)C1=C(CSc2nc3c(cc2C#N)CN(C)CC3)OC(N)=C(C#N)C1c1ccc(F)cc1 (stereo not drawn)	n	n	n	n
CN(C)c1ncnc2c1ncn2[C@H]1CN(Cc2cccs2)C[C@@H](CO)O1	x	x	n	x
CCC(C)n1c(SCC(=O)N(CC)c2c(N)n(Cc3ccccc3)c(=O)[nH]c2=O)nc2ccccc2c1=O (stereo not drawn)	x	x	n	x
COc1cccc(OC)c1OCCN1CCC(C(=O)NC(c2ccc3c(c2)OCO3)c2ccccn2)CC1 (stereo not drawn)	x	x	n	x
